The text below walks through data of ChEMBL document CHEMBL3102739, “Synthesis and antiproliferative activity of conformationally restricted 1,2,3-triazole analogues of combretastatins in the sea urchin embryo model and against human cancer cell lines” (Bioorg Med Chem, 2014).

The source made the active and inactive calls.

The subject of test [1] is Paracentrotus lividus. Description: Antimitotic activity against sea urchin embryo model assessed as cleavage alteration of fertilized egg compound treated at 8 to 20 mins post-fertilization and 45 to 55 mins prior to first mitotic cycle completion measured 2.5 to 5.5 hrs post-fertilization. Type of test: functional. In a few lines: (§1)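 Fertilized eggs are exposed 8–20 min after fertilization to 2-fold decreasing concentrations. Stocks are 10 mM in DMSO, then diluted 10-fold in 95% EtOH; final DMSO is at most 0.05% and EtOH at most 1%. Embryos are kept as a monolayer, up to 2000 embryos/mL, in filtered seawater at room temperature. The value is the threshold concentration giving cleavage alteration, embryo death before hatching or full mitotic arrest. Duplicates were run.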

Test [2] can be described thus: Cytotoxicity against human SH-SY5Y cells assessed as cell viability after 48 hrs. Type of test: functional, cell-based.
Test [3] concerns Paracentrotus lividus. Description: Antimitotic activity against sea urchin embryo free-swimming blastula model assessed as embryo spinning compound treated at 8 to 10 hrs post-fertilization measured after 0.25 to 20 hrs. The test is classed as functional, Blastula stage.
The test system of test [4] is Paracentrotus lividus. Description: Antimitotic activity against sea urchin embryo model assessed as cleavage arrest of fertilized egg compound treated at 8 to 20 mins post-fertilization and 45 to 55 mins prior to first mitotic cycle completion measured 2.5 to 5.5 hrs post-fertilization. Type of test: functional. In a few lines:
as §1

A short description of test [5]: Induction of apoptosis in human Jurkat/A4 cells assessed as active caspase 3 expression at 150 nM after 24 hrs by FITC-conjugated flow cytometric analysis (reference value: 1.1%). Type of test: functional. Summed up: (§2)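 Jurkat or Jurkat/A4 cells treated, then permeabilized per the manufacturer's protocol and stained with FITC-conjugated monoclonal antibody to active caspase-3. Percentage of positive cells (M1 gate) measured by flow cytometry. Untreated cells served as controls.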

Test [6] concerns Jurkat. Description: Induction of apoptosis in human Jurkat cells assessed as small cell fragments with unequally segregated chromosomes enclosed by cell membrane after 48 hrs by May-Grunwald-Giemsa staining-based microscopic analysis. The test is classed as functional. Summed up: (§3)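 Jurkat or Jurkat/A4 cells treated 48 h, with untreated cells as control. Cells cytospun, stained by May–Grünwald–Giemsa and examined by light microscopy with a 100× objective for micronuclei, membrane-enclosed fragments with unequally segregated chromosomes, and condensed nuclei.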

Test [7] concerns Jurkat. Description: Cell cycle arrest in human Jurkat cells assessed as increase in accumulation at G2/M phase at 15 nM after 24 hrs by propidium iodide staining-based flow cytometric analysis. Type of test: functional.
Test [8] concerns Jurkat. The test can be described thus: Induction of apoptosis in human Jurkat cells assessed as reduction of XIAP expression at 15 nM after 24 hrs Western blotting analysis. The test is classed as functional, cell-based. In a few lines: (§4)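 Treatment 24 or 48 h (Jurkat 15 nM, Jurkat/A4 150 nM for CA4P). Cells washed in ice-cold PBS and lysed 30 min at 4 °C in 20 mM Tris-HCl pH 7.4, 1% Triton X-100, 150 mM NaCl with protease inhibitors. Equal protein run on 12% SDS-PAGE and blotted to PVDF. Probed with monoclonal antibodies to caspase-9, caspase-2, Bcl-2 or XIAP for 2 h at room temperature, then HRP anti-mouse and ECL. β-actin used as loading control.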

Test [9] in a line: Induction of apoptosis in human Jurkat/A4 cells assessed as active caspase 3 expression at 150 nM after 48 hrs by FITC-conjugated flow cytometric analysis (reference value: 1.1%). Type of test: functional. Summed up:
as §2

A short description of test [10]: Cell cycle arrest in human Jurkat/A4 cells assessed as decrease in accumulation at G0/G1 phase at 150 nM after 24 hrs by propidium iodide staining-based flow cytometric analysis. Type of test: functional.
Test [11] has as its system Jurkat. The test can be described thus: Induction of apoptosis in human Jurkat cells assessed as active caspase 3 expression at 15 nM after 24 hrs by FITC-conjugated flow cytometric analysis (reference value: 3.3%). The test is classed as functional. In a few lines:
as §2

In test [12] the test system is Jurkat/A4. The test can be described thus: Induction of apoptosis in human Jurkat/A4 cells assessed as Bcl-2 expression at 150 nM after 24 to 48 hrs Western blotting analysis. Type of test: functional, cell-based. Summed up: as §4
In test [13] the test system is Jurkat/A4. The test can be described thus: Induction of apoptosis in human Jurkat/A4 cells assessed as micronuclei formation after 48 hrs by May-Grunwald-Giemsa staining-based microscopic analysis. Type of test: functional, cell-based. In a few lines: as §3
Test [14] relates to Jurkat. Description: Induction of apoptosis in human Jurkat cells assessed as Bcl-2 expression at 15 nM after 24 to 48 hrs Western blotting analysis. Type of test: functional, cell-based. Summed up:
as §4

Test [15] concerns Jurkat/A4. Description: Induction of apoptosis in human Jurkat/A4 cells assessed as caspase 9 activation at 150 nM after 24 to 48 hrs by Western blotting analysis. The test is classed as functional, cell-based. Summed up: as §4
In test [16] the test system is Jurkat. The test can be described thus: Induction of apoptosis in human Jurkat cells assessed as active caspase 3 expression at 15 nM by FITC-conjugated flow cytometric analysis. Particulars: TDE = time-dependent effect. The test is classed as functional, cell-based. Summed up:
as §2

Test [17] in a line: Cytotoxicity against human Jurkat/A4 cells assessed as cell death at 1 uM after 48 hrs by trypan blue exclusion assay relative to control. Type of test: functional. Summed up:
(§5)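 Compound added to exponentially growing Jurkat or Jurkat/A4 cells in RPMI-1640 with 10% FCS at 37 °C. Viable cells counted directly by trypan blue exclusion after 48 h. EC50 taken by linear interpolation of survival data. Mean±SD from three independent experiments.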

A short description of test [18]: Cell cycle arrest in human Jurkat/A4 cells assessed as accumulation at sub-G1 phase at 150 nM after 48 hrs by propidium iodide staining-based flow cytometric analysis (reference value: 17.1%). The test is classed as functional.
Test [19] has as its system Jurkat. Description: Cytotoxicity against human Jurkat cells assessed as cell viability after 48 hrs by trypan blue exclusion assay. Type of test: functional, cell-based. Summed up: as §5
Test [20] relates to Jurkat. Description: Induction of apoptosis in human Jurkat cells assessed as active caspase 3 expression at 15 nM after 48 hrs by FITC-conjugated flow cytometric analysis (reference value: 3.3%). Type of test: functional. In a few lines:
as §2

Test [21] concerns Jurkat/A4. Description: Induction of apoptosis in human Jurkat/A4 cells assessed as small cell fragments with unequally segregated chromosomes enclosed by cell membrane after 48 hrs by May-Grunwald-Giemsa staining-based microscopic analysis. Type of test: functional. In a few lines: as §3
A short description of test [22]: Cell cycle arrest in human Jurkat/A4 cells assessed as increase in accumulation at G2/M phase at 150 nM after 24 hrs by propidium iodide staining-based flow cytometric analysis. The test is classed as functional.
The subject of test [23] is Jurkat. The test can be described thus: Cell cycle arrest in human Jurkat cells assessed as decrease in accumulation at G0/G1 phase at 15 nM after 24 hrs by propidium iodide staining-based flow cytometric analysis. The test is classed as functional.
Test [24] deals with Jurkat. Description: Induction of apoptosis in human Jurkat cells assessed as micronuclei formation after 48 hrs by May-Grunwald-Giemsa staining-based microscopic analysis. The test is classed as functional, cell-based. In a few lines:
as §3

The test system of test [25] is Jurkat. The test can be described thus: Induction of apoptosis in human Jurkat cells assessed as caspase 9 activation at 15 nM after 48 hrs by Western blotting analysis. Type of test: functional, cell-based. In a few lines:
as §4

Test [26] deals with Jurkat. Description: Cell cycle arrest in human Jurkat cells assessed as accumulation at sub-G1 phase at 15 nM after 48 hrs by propidium iodide staining-based flow cytometric analysis (reference value: 12.2%). The test is classed as functional.
The test system of test [27] is Jurkat. The test can be described thus: Induction of apoptosis in human Jurkat cells assessed as caspase 2 activation at 15 nM after 24 to 48 hrs by Western blotting analysis. The test is classed as functional, cell-based. Summed up: as §4
Test [28] relates to Jurkat/A4. Description: Induction of apoptosis in human Jurkat/A4 cells assessed as caspase 2 activation at 150 nM after 24 to 48 hrs by Western blotting analysis. The test is classed as functional, cell-based. Summed up:
as §4

In test [29] the test system is Jurkat/A4. The test can be described thus: Induction of apoptosis in human Jurkat/A4 cells assessed as reduction of XIAP expression at 150 nM after 24 hrs Western blotting analysis. The test is classed as functional, cell-based. Summed up: as §4

`COc1ccc(-n2nncc2-c2cc(OC)c(OC)c(OC)c2)cc1`: the EC was 1 µM in the test on Paracentrotus lividus [1], greater than 4 µM with Paracentrotus lividus [3] and 4 µM in the test on Paracentrotus lividus [4]. Moreover, in test [2], the IC50 was greater than 1000 nM.
As for `COc1ccc(/C=C\c2cc(OC)c(OC)c(OC)c2)cc1OP(=O)([O-])[O-].[Na+].[Na+]` [FOSBRETABULIN DISODIUM], the Activity is 2.2% in [5]; 1.6% in test [9]; 15% in the test on Jurkat [11]; “tde” in the test on Jurkat [16]; less than 20% in test [17]; 24.3% in test [18]. For the same compound, the results for the Activity in the test on Jurkat [20] and in the test on Jurkat [26] were 31.6% and 39.5%, respectively. Moreover, the outcome (in the test on Jurkat [6]; in the test on Jurkat [7]; with Jurkat [8]; in [10]; in the test on Jurkat/A4 [13]; with Jurkat/A4 [21]) was Active. For the same compound, the outcome (in [22]; with Jurkat [23]; with Jurkat [24]; with Jurkat [25]; in the test with Jurkat [27]) was Active. The result in the test on Jurkat/A4 [12], in the test on Jurkat [14], in the test with Jurkat/A4 [15], in the test on Jurkat/A4 [28] and in the test with Jurkat/A4 [29] was inactive. In addition, the EC50 in the test on Jurkat [19] was 15 nM.
